Columns and labels:
[1] = folding enthalpy; higher = less favourable; fluorescence melt of hairpins on a sequencing array, two-state fit; conditions: sodium 0.088 M
How it was run: (§1)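 Two-state fits, bootstrapped, provided melting temperature and folding enthalpy from Cy3 fluorescence normalised to pre-quench Cy3 and to control constructs. Library hairpins with annealed Cy3 and quencher oligos were imaged on a sequenced MiSeq flow cell in 50 mM Na-HEPES pH 8.0, 25 mM NaCl, at 2.5 °C intervals up to 60 °C. Four replicates were combined with inverse-variance weighting. A 9.35 °C upward shift was applied to fitted temperatures to match UV melts.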

[2] = melting temperature; fluorescence melt of hairpins on a sequencing array, two-state fit, raised by 9.35 °C to match UV melts; conditions: sodium 0.088 M
How it was run: as §1

Row | Sequence | folding enthalpy [1] [kcal/mol] | Tm [2] [°C]
1 | GCTAAGTCGAAAGACAGC (((..(((....)))))) | -20.2 | 41.2
2 | CGTCCCGGAAACGGTACG (((.(((....))).))) | -29.1 | 47.2
3 | GGGAGTGCGAAAGCACCC (((..(((....)))))) | -11.6 | 55.2
4 | GCGTCGTACGC ((((...)))) | -18.3 | 65.6
5 | GCCTTCGAAAGAAGGGGC ((((((....)))..))) | -17.8 | 53.8
6 | GCGTGGCGAAAGCACCGC (((..((....))..))) | -31.9 | 62.2
7 | GGATTCCGAAAGGACTCC (((.(((....))).))) | -38.8 | 47
8 | GCGGACGTCCGC ((((....)))) | -53.7 | 60.8
9 | GCTGGGCGAAAGCCAGC (((.(((....)))))) | -22.4 | 68.5
10 | GATCAGCGTACTGATC ((((((....)))))) | -30.2 | 51.6
11 | GTCCCCGGAAACGGGAAC ((.((((....)))).)) | -15.1 | 46.4
12 | GTAAGCGAAAGCTCGTAC ((((((....)))..))) | -8.1 | 24.2
13 | GCTCGCTCGAAAGAGAGC (((..(((....)))))) | -20.8 | 48.6
14 | GATCTATCTGTAGATC ((((((....)))))) | -33.9 | 42.9
15 | GTCTACGAAAGTAACGAC ((((((....)))..))) | -16.4 | 31.3
16 | GACGACGAAAGTCTGGTC ((((((....)))..))) | -21.8 | 41.2
17 | GATCCAGGAGTGGATC ((((((....)))))) | -36.7 | 52.5
18 | GCGTGTGGAAACGCATGC ((.((.(....).)).)) | -23.4 | 47.4
19 | GACGCTGGAAACAGTGTC (((.(((....))).))) | -42 | 53.5
20 | GCACTGCGAAAGCTATGC (((..((....))..))) | -16.7 | 40.3
21 | GGTTTACGAAAGTAACC (((.(((....)))))) | -20.6 | 44.2
22 | GATCTTGGAAAGATC ((((((...)))))) | -34.5 | 51.9
23 | GATCTGCATCCAGATC ((((((....)))))) | -42 | 46.7
24 | GGAAAACGAAAGTTATCC (((.(((....))).))) | -29.6 | 37

Row | Sequence | folding enthalpy [1] [kcal/mol] | Tm [2] [°C]
25 | GCTAGGCCGAAAGGCAGC (((..(((....)))))) | -15.1 | 47.8
26 | GACGCCGAAAGGCGCGTC ((((((....)))..))) | -9.77 | 49.6
27 | GATCTCTCGGAGATC ((((((...)))))) | -37.1 | 55.6
28 | GATCTTACAAAAGATC ((((((....)))))) | -26.4 | 39.6
29 | GCTGTCGAAAGACTGAGC ((((((....)))..))) | -18.5 | 43
30 | GTATTTCGAAAGAATTAC (((.(((....))).))) | -28.3 | 33.3
31 | GATCAACCACTTGATC ((((((....)))))) | -32.6 | 42.3
32 | GATGCGGCGAAAGCCATC (((..(((....)))))) | -11.6 | 29.2
33 | GATACTGAAAAGTATC ((((((....)))))) | -40.9 | 48.5
34 | CGACCGGAAACGGTATCG ((((((....)))..))) | -13.6 | 33.6
35 | GCTCAGCGAAAGCTAGGC ((..(((....)))..)) | -15.5 | 44.5
36 | GTCCGGCCGAAAGGCGAC (((..(((....)))))) | -12.8 | 41.7
37 | GCAGGGCGAAAGCTCCGC ((.(.((....)).).)) | -17.6 | 49.5
38 | GATCAAGAGATTGATC ((((((....)))))) | -29.5 | 41.8
39 | GCATAGCGAAAGCAGTGC (((..((....))..))) | -17 | 53.7
40 | GCTGGGCGAAAGCCTCGC ((..(((....)))..)) | -14.9 | 44.6
41 | GATCATTACAATGATC ((((((....)))))) | -37.9 | 49.7
42 | GTACACGGAAACACGTAC ((((..(....)..)))) | -15.4 | 29.1
43 | GCGACGCGAAAGCAACGC (((..((....))..))) | -16.8 | 54.2
44 | GCCAGGCGAAAGCGTAGC ((.(.((....)).).)) | -7.64 | 38.9
45 | GATCGCTTCCGCGATC ((((((....)))))) | -36 | 67.2
46 | GGACCGGGAAACCAGTCC ((((.((....)).)))) | -23.4 | 47.3
47 | GGGAAGGGAAACCTTTCC ((.((((....)))).)) | -24.4 | 45.7
48 | GCCGACGGAAACATCGGC (((((.(....).))))) | -38.6 | 53

Row | Sequence | folding enthalpy [1] [kcal/mol] | Tm [2] [°C]
49 | GCTGAGCGAAAGCCGAGC (((..((....))..))) | -17.2 | 48.7
50 | GTGGTACGAAAGTAGCAC (((.(((....))).))) | -42 | 63.2
51 | CGAATCGGAAACGAATCG (((.(((....))).))) | -37.4 | 44.7
52 | GCCATGCGAAAGCCTCGC ((.(.((....)).).)) | -6.86 | 34
53 | GTACGTGGAAACACGTAC (((((((....))))))) | -46.8 | 63.8
54 | GATCCCAACTGGGATC ((((((....)))))) | -39.5 | 63.4
55 | GACACCGGAAACGATGTC ((((.((....)).)))) | -29.6 | 45.2
56 | GATCCTAACAGGATC ((((((...)))))) | -40.5 | 55.3
57 | GATCTACGTTTAGATC ((((((....)))))) | -32.4 | 39.1
58 | GGGTTGCGAAAGCACCCC (((.(((....))).))) | -19.4 | 62.9
59 | GCGGGGATCCGC ((((....)))) | -19.9 | 68.9
60 | GACCCCGAAAGGGTGTC ((((((....))).))) | -26.6 | 57.6
61 | GGTCGCTCGAAAGAGACC (((..(((....)))))) | -20.6 | 49.1
62 | GCTCGGCGAAAGCACAGC (((..((....))..))) | -12.2 | 51.2
63 | GTGAGAGAAATCTCAC ((((((....)))))) | -32.4 | 51.7
64 | GCCTCGCGAAAGCTAAGC ((.(.((....)).).)) | -6.03 | 25.6
65 | GATCAGCCAGCTGATC ((((((....)))))) | -40.1 | 56.5
66 | GGAACACGAAAGTGCTCC (((.(((....))).))) | -40.7 | 50.2
67 | GGCAACGAAAGTTGTGCC ((((((....)))..))) | -13.5 | 51.2
68 | GCGGAGTGCCGC ((((....)))) | -13.7 | 57.1
69 | GTCGGAGAAATCCGAC ((((((....)))))) | -35.7 | 61.7
70 | GATCAGTGGACTGATC ((((((....)))))) | -37 | 51.8
71 | GATTTCCGAAAGGACATC (((.(((....))).))) | -27.1 | 38
72 | GCGGACAGCCGC ((((....)))) | -17.4 | 53.8

Row | Sequence | folding enthalpy [1] [kcal/mol] | Tm [2] [°C]
73 | GATCAGCGCCTGATC ((((((...)))))) | -38.9 | 48.7
74 | GTACGGTCGAAAGACTAC (((..(((....)))))) | -10.6 | 26.8
75 | GTGTGTGGAAACGCACAC (((((.(....).))))) | -36.2 | 56.5
76 | CGATCCGGAAACGGTCG (((.(((....)))))) | -29.1 | 50.5
77 | GGTTTGGGAAACCAGATC (.(.(((....))).).) | -10.3 | 30
78 | GATCAAGACGTTGATC ((((((....)))))) | -34 | 48.2
79 | GTCTACGAAAGTACAGAC ((((((....)))..))) | -18.1 | 33.4
80 | GCATGGCGAAAGCGTTGC (((..((....))..))) | -21.5 | 48
81 | GGAGGTGGAAACACCCCC ((.((((....)))).)) | -18.7 | 49.1
82 | GAGCGTGGAAACACGCCC (.(((((....))))).) | -7.9 | 47.9
83 | GAGTTAGGAAACTAGCTC (((.(((....))).))) | -28.9 | 40.4
84 | GTTGAGGAAACTCAAC ((((((....)))))) | -32.2 | 53.4
85 | GTATGCGGAAACACATAC (((((.(....).))))) | -32.8 | 39.8
86 | GACGCACCGAAAGGTGTC (((..(((....)))))) | -8.75 | 32.1
87 | GTGAGCGGAAACACTCAC (((((.(....).))))) | -43.7 | 47.7
88 | GTCTTTGGAAACGAAGAC (((((.(....).))))) | -30.6 | 45
89 | GTTTCCGCGAAAGCGAAC (((..(((....)))))) | -9.18 | 23.6
90 | GCCCCGCGAAAGCCGAGC ((.(.((....)).).)) | -11.3 | 32.1
91 | GGGCACGAAAGTGTTCCC ((((((....)))..))) | -17.7 | 46.1
92 | GCTACGGGAAACCATAGC ((((.((....)).)))) | -31 | 39.4
93 | GGTTTAGGAAACTAAGCC ((.((((....)))).)) | -27.6 | 39.8

— the array DNA melting data of Ke et al. (doi:10.1101/2024.01.08.574731)
